Results: ChEMBL document CHEMBL1140586, “Design and synthesis of a functionally selective D3 agonist and its in vivo delivery via the intranasal route” (Bioorg Med Chem Lett, 2007)

Assays:
[1] = target: D(2) dopamine receptor (Homo sapiens, UniProt P14416); experiment: Agonist activity at human recombinant dopamine D2 receptor expressed in rat pituitary cells assessed as inhibition of forskolin-stimulated cAMP accumulation; assay type: functional, cell-based, Pituitary gland cell
[2] = target: D(3) dopamine receptor (Homo sapiens, UniProt P35462); experiment: Agonist activity at human recombinant dopamine D3 receptor expressed in CHO cells assessed as inhibition of forskolin-stimulated cAMP accumulation; assay type: functional, cell-based
[3] = Clearance in human; assay type: ADME, organism-based; conditions: in vivo
[4] = Clearance in rat; assay type: ADME, organism-based; conditions: in vivo
[5] = Stability in human hepatocytes; assay type: ADME, cell-based, Liver, Hepatocyte
In short: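 Rat, dog and human hepatocyte incubations; read-out was the disappearance half-life of parent compound, in minutes.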

D(2) dopamine receptor, sequence (P14416 whole entry): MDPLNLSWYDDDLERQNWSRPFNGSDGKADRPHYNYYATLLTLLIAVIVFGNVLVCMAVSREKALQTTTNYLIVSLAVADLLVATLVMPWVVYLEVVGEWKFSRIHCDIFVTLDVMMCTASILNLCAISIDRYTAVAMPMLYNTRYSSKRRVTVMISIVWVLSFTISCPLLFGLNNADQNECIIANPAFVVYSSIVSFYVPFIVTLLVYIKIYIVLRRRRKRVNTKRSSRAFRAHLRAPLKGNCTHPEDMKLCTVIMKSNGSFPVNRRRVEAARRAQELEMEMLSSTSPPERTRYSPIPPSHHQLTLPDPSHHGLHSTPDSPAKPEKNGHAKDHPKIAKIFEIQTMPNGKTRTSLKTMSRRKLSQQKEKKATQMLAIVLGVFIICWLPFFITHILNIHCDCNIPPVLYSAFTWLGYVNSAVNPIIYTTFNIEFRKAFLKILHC
D(3) dopamine receptor, sequence (P35462 whole entry): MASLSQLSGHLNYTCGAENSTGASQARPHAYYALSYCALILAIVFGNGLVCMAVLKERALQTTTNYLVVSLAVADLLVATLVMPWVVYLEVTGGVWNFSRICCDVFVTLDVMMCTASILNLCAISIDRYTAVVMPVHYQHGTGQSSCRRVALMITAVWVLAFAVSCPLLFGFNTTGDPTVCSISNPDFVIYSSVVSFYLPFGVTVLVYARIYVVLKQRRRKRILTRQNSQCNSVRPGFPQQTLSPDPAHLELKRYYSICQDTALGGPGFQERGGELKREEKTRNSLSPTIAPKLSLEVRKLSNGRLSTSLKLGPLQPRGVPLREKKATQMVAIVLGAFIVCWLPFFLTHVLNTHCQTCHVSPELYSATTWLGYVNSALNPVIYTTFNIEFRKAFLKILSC

Row | SMILES | EC50 [1] [nM] | EC50 [2] [nM] | other results
1 | Oc1cccc(C2CNCCO2)c1 (centres undefined) | 7200 | 864 | –
2 | CCCN1CCOC(c2ccc(O)cc2)C1 (centres undefined) | – | > 1000 | –
3 | CCCN1CCOC(c2ccc(O)c(-n3cnnc3)c2)C1 (centres undefined) | – | > 1000 | –
4 | CC(C)(C)NCC(O)c1cc(O)cc(O)c1 (centres undefined) [TERBUTALINE] | – | – | clearance [3]: 3.1 mL/min/kg
5 | CCCN1CCOC(c2cccc(C(N)=O)c2)C1 (centres undefined) | – | > 1000 | –
6 | CCCN(CCC)CCc1cccc2c1CC(=O)N2 [ROPINIROLE] | 83 | – | –
7 | CCCN1CCOC(c2cc(O)cc(C#N)c2)C1 (centres undefined) | – | > 10000 | –
8 | CCCN1CCO[C@H](c2cc(O)cc(O)c2)C1 | > 10000 | 32 | Emax [2]: > 90%; clearance [4]: 188 mL/min/kg
9 | CCCN1CCOC(c2ccc(O)c(NS(C)(=O)=O)c2)C1 (centres undefined) | – | > 1000 | –
10 | C=CCN1CCOC(c2cccc(O)c2)C1 (centres undefined) | > 100000 | 1310 | –
11 | CCCN1CCOC(c2cc(O)cc(C(N)=O)c2)C1 (centres undefined) | – | > 10000 | –
12 | CCCN1CCC[C@@H]2Cc3nc(N)ncc3C[C@H]21 [QUINELORANE] | 2 | – | –
13 | CCCN1CCOC(c2ccc(O)c(C#N)c2)C1 (centres undefined) | – | > 1000 | –
14 | CCCN1CCOC(c2cccc(-c3ncc[nH]3)c2)C1 (centres undefined) | > 10000 | > 1000 | –
15 | CC(=O)NCCCCN1CCOC(c2cccc(O)c2)C1 (centres undefined) | > 10000 | > 10000 | –
16 | CNC[C@H](O)c1cccc(O)c1 [PHENYLEPHRINE] | – | – | clearance [3]: 30 mL/min/kg
17 | CCCN1CCOC(c2cccc(N)c2)C1 (centres undefined) | > 1000 | > 1000 | –
18 | CCCN1CCO[C@H](c2ccc(F)c(O)c2)C1 | > 10000 | 36 | half-life [5]: 21 min; Emax [2]: > 90%
19 | CCCN1CCOC(c2cccc(NS(C)(=O)=O)c2)C1 (centres undefined) | > 1000 | > 1000 | –
20 | CCCN1CCO[C@@H](c2cc(O)cc(O)c2)C1 | > 10000 | > 10000 | –
21 | CCCN1CCOC(c2cc(O)cc(O)c2)C1 (centres undefined) | – | 37 | –
22 | CCCN1CCO[C@@H](c2cccc(O)c2)C1 | > 10000 | > 5000 | –
23 | CCCN1CCOC(c2cccc(OC)c2)C1 (centres undefined) | > 10000 | > 1000 | –
24 | CCCN1CCOC(c2ccc(CO)c(O)c2)C1 (centres undefined) | – | > 5900 | –
